CHOP UPR activ: apoptotic UPR (CHOP) activation; activation, % at 10 µM; hit rate 0.34% among 330,000; CHO-CHOP luciferase reporter, luminescence; percent of tunicamycin response over DMSO baseline; AID 449763;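 active = at 10 µM dose, activation of 40% or more, normalized to positive control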;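 note: 100% = tunicamycin at 10 µg/mL and 0% = DMSO alone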
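System: CHO-CHOP luciferase reporter cell line | Buffer or medium: F12 medium containing 10% fetal bovine serum | Doses: One dose, 10 µM in 0.5% DMSO | Times: 6 h compound exposure at 37 °C after overnight seeding | Signal: Luciferase luminescence | Read-out: % activation vs tunicamycin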
CHOP inh: inhibitors of CHOP induction in ER stress response | CHO-K1 CHOP-promoter luciferase, tunicamycin-induced, 15-18 h | inhibition, % at 10 µM | hit rate 3.8% among 220,000;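 active = compounds that reduced the stress-induced luciferase reporter signal by more than about 70% of percent inhibition, limit read from the data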;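 note: 0% = tunicamycin plus vehicle and 100% = wells without tunicamycin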
XBP1 UPR activ: activators of adaptive arm of unfolded protein response (XBP1) | hit rate 0.33% among 330,000 | AID 463104 | CHO-XBP1 luciferase reporter, IRE1-XBP1 UPR activation, luminescence; percent of tunicamycin response, DMSO as zero | activation, % at 20 µM;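 active = versus positive control, 20 µM dose yields 30% or more activation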;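 note: 100% = tunicamycin at 10 µg/mL and 0% = DMSO only wells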
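assay system = CHO-XBP1 luciferase reporter cells | amount = 1000 cells/well | buffer or medium = F12 plus 10% FBS | compound dosing = single point, 20 µM final compound, 1% DMSO | incubation = 16-18 h cell attachment at 37 °C, then 6 h compound exposure | detection = Steady-Glo luminescence read | controls = tunicamycin 10 µg/mL and vehicle-only wells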
697 NFkB inh: lowers PMA/ionomycin-induced NF-kB signal in 697 B cells; 697 B-cell NF-kB luciferase reporter, 16 h; inhibition, % at 4 µM; hit rate 0.33% among 330,000; AID 435022; in the data active = inhibition above about 35%
Jurkat NFkB inh: lowers PMA/ionomycin-induced NF-kB signal in Jurkat cells. PMA/ionomycin-induced NF-kB luciferase reporter, luminescence. inhibition, % at 4 µM. hit rate 0.53% among 330,000; in the data active = inhibition above about 50%
* = called active by the depositor; . = no result shown. Shown is part of a subset that was picked to be rich in hits.

SMILES	CHOP UPR activ	CHOP inh	XBP1 UPR activ	697 NFkB inh	Jurkat NFkB inh
COc1ccc(NC(=O)Cc2c(Sc3ccccc3)c3ccccc3n2C)cc1	0.1	23.2	-1.9	-6.9	-4.9
CCOc1ccc(NC(=O)Nc2ccc3nsnc3c2)cc1	0.1	7.3	1.6	-18.6	-23.8
CC(C)Cn1c(=O)c(C(=O)Nc2ccccc2S(N)(=O)=O)c(O)c2ccccc21	-0.1	72.5*	7.5	18.7	-4.5
COc1ccc(C(=O)NC2CCN(CC(=O)Nc3c(C)cccc3C)CC2)cc1OC	2.0	.	-3.0	6.2	15.3
CCOC(=O)c1c(C)[nH]c(C(=O)OCC(=O)Nc2cc(Cl)ccc2OC)c1C	2.8	77.7*	2.5	16.5	6.8
COc1ccc(/C=N/NC(=O)CCn2nc(C)cc2C)cc1O	1.0	-1.6	-0.3	10.1	1.0
COc1cc(NS(=O)(=O)c2ccc(NC(=S)NC(=O)/C=C/c3ccc(OC)c(OC)c3)cc2)ncn1	2.2	79.2*	-0.4	-3.3	-1.7
Cc1ccc(SCC(=O)Nc2ccc(-c3nnc(-c4ccco4)o3)cc2)cc1	2.7	75.5*	4.0	-65.9	-49.2
COc1ccccc1NC(=O)Cn1c(=O)n(-c2ccccc2)c(=O)c2oc3ccccc3c21	2.8	81.0*	-3.2	1.0	5.4
CC1CCN(S(=O)(=O)c2ccc(NC(=O)Cn3nnc(-c4ccccc4)n3)cc2)CC1	0.4	35.4	1.9	13.9	-2.6
Cc1ccc2[nH]c(=O)c(CN(Cc3ccccc3)Cc3nnnn3C3CCCC3)cc2c1	4.1	75.9*	-2.2	-15.1	-39.6
COC(=O)c1c(-c2cccs2)csc1NC(=O)CN1CCOCC1	-1.8	73.9*	0.2	-27.4	-6.6
O=c1cc(N2CCCCC2)c(-c2ccccc2)nn1Cc1ccccc1	-0.2	84.8*	0.0	-13.9	-7.6
O=C(NC(=S)NCc1ccccc1)C1CCCCC1	3.2	88.9*	-0.4	-18.4	-14.2
O=c1cc(N2CCN(c3ccccc3)CC2)[nH]c(=O)n1C1CCCCC1	-1.2	78.1*	4.9	-29.5	-10.3
CCCCCCC1CC(CC(=O)Nc2ccc([N+](=O)[O-])cc2)C(=O)O1 (centres undefined)	0.6	94.8*	-2.6	9.7	-14.9
CNC(=O)NC(=O)CSc1cccc(C(F)(F)F)c1	-1.7	-3.6	1.2	-2.2	3.6
Clc1ccc(C2=Nn3c(nnc3-c3n[nH]c4c3CCC4)SC2)cc1	-2.8	.	15.3	-11.1	39.5
Cc1cc(Cc2ccc([N+](=O)[O-])cc2)c(C)cn1	1.5	.	-3.9	15.4	0.9
FC(F)(F)c1cc(-c2ccccc2)nc(NCc2cccnc2)n1	0.9	85.1*	-1.9	-6.9	-7.0
CC(NCc1cccc(OCc2ccccc2)c1)C(O)c1ccccc1 (centres undefined)	1.9	-8.7	-2.3	16.1	4.7
CCc1ccc(-c2cc(C)no2)cc1S(=O)(=O)N1CCN(c2ccccc2OC)CC1	0.6	.	-8.0	-14.6	17.2
COC(=O)C1=C(C(=O)OC)[C@@H]2Nc3ccccc3[C@@]23C[C@@H](C(=O)OC)N(C(=O)CC(C)C)C3=N1	-0.8	.	1.7	26.3	12.2
CCc1ccc(N(C(=O)c2snc(C(N)=O)c2N)C(C(=O)NCCC(C)C)c2c[nH]c3ccccc23)cc1 (centres undefined)	10.2	86.5*	-2.9	9.8	10.8
CCc1ccc(NC(=O)CCc2nc3cccnc3n2Cc2ccc(OC)cc2)cc1	-0.3	92.0*	-1.5	-5.0	2.3
SMILES	CHOP UPR activ	CHOP inh	XBP1 UPR activ	697 NFkB inh	Jurkat NFkB inh
Cc1oc(C)c2c(=O)ccc3c(c12)OC(N)=C(C#N)C3c1ccccc1 (centres undefined)	-2.4	13.1	-3.1	-22.0	-7.5
O=S(=O)(NCCNC/C=C/c1ccc(Br)cc1)c1cccc2cnccc12	.	95.4*	.	.	.
CCOC(=O)/C(C#N)=C/c1c(Oc2cccc(C)c2)nc2c(C)cccn2c1=O	-0.3	77.0*	0.9	4.3	7.9
O=[N+]([O-])c1ccc(/C=N/Nc2nc(NCc3ccccc3)nc(N3CCOCC3)n2)cc1	0.0	12.0	-3.4	-26.4	4.8
Clc1ccccc1Sc1ccc(-c2ccccn2)s1	0.3	4.5	1.7	-10.4	0.2
COc1cc(/C=C2\SC(c3ccc(C)cc3)=NC2=O)cc(OC)c1O	5.1	57.8	2.4	2.9	10.2
O=C(Nc1ccc(Cl)cc1Cl)NC1CCN(S(=O)(=O)c2ccc(F)cc2)CC1	-1.2	81.1*	3.7	7.2	-12.3
COc1cc(C)ccc1OCCOc1c(Cl)cc(Cl)cc1Cl	2.7	42.6	0.7	-0.4	7.5
O=C(c1cccs1)N1N=C(c2ccccc2)CC1c1ccccc1O (centres undefined)	3.5	10.3	2.1	6.3	1.3
O=C1[C@H]2C(c3ccccc3)=NN(c3ccccc3)[C@H]2C(=O)N1c1ccccc1	2.7	58.5	-2.0	3.5	7.6
c1ccc(-c2nnnn2-c2ccccc2)cc1	0.1	.	1.6	7.5	-1.4
Cc1ccc(-c2csc(/C=C3\SC(C)C(=O)N3CC(=O)Nc3ccccc3F)n2)cc1 (centres undefined)	1.6	92.6*	-1.3	6.1	5.8
COc1ccc(NC(=O)CSc2nnc(Cc3ccc(C)cc3)c(=O)n2N)cc1OC	3.3	.	4.8	-3.2	16.7
CCc1ccc(/C=C2\SC(=S)N(CCCC(=O)Nc3nccs3)C2=O)cc1	0.9	78.4*	-3.6	27.0	9.4
CC(C)c1nnc(NC(=O)CCC(=O)NCc2ccc(F)cc2)s1	1.4	.	-1.0	5.2	10.4
CCCc1ccc(OCc2ccc(C(=O)N3CCN(c4ccccn4)CC3)o2)c(OC)c1	-0.5	78.6*	0.1	-106.4	-4.3
CS(=O)c1ccccc1-c1nc(-c2cc(C(F)(F)F)cc(C(F)(F)F)c2)no1 (centres undefined)	1.9	82.2*	1.2	0.3	10.3
N#C/C(=C\c1ccc(Cl)cc1)c1nc(-c2ccco2)cs1	2.6	-14.2	0.2	-27.9	-32.1
COc1cccc(/C=N/NC(=O)C(=O)Nc2ccccc2OC(F)(F)C(F)F)c1O	-0.1	78.1*	-2.6	-80.4	22.7
CC(C)(C)NC(=O)NC(=O)CSc1ncc(C(F)(F)F)cc1Cl	1.9	74.2*	-0.1	-2.4	9.2
Nc1ccc(-c2nc3c(Cl)cc(N)cc3[nH]2)cc1	-10.4	87.8*	-15.0	-40.8	23.8
O=C(Nc1ccccc1)N(C1=NCCC1)c1ccc(OC(F)F)cc1	0.9	81.2*	-0.9	-4.0	-2.9
Cc1cccc2sc(NC(=O)CCNS(=O)(=O)c3cccs3)nc12	-0.5	50.8	-1.2	-19.6	3.8
CC12CCC(=O)N1C(C(=O)N1CCN(S(=O)(=O)c3cccc(Cl)c3)CC1)CS2 (centres undefined)	1.8	.	-1.4	1.2	6.7
Oc1ccc(-c2csc(Nc3ncccn3)n2)c(O)c1	3.8	93.5*	-2.5	-82.0	-67.8
Cc1ccc2cccc(OCC(=O)N(C)CC(=O)Nc3ccc(F)cc3)c2n1	1.4	.	1.0	10.5	18.5
CCOc1ccc2[nH]c(=O)c(C(c3nnnn3C3CCCCC3)N3CCN(C)CC3)cc2c1 (centres undefined)	-0.3	1.4	-1.7	-1.3	-17.6
